In brackets after ≈: the same amount, converted by molar mass. Activity calls are given as the source filed them. No cut-off for these calls is given here. Some results are limits rather than exact numbers.

The mortality is the share of the test organisms that died. Broadly, the LC50 is the concentration that kills 50% of the test population.

For experiment [1], the system named is Callosobruchus chinensis. Nature of the experiment: Insecticidal activity against 3 to 8 days old Callosobruchus chinensis assessed as mortality at 1 ug/mL measured after 24 hr by fumigation assay. Format: functional. Summed up: (§1)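 Adults from Directorate of Maize Research lab cultures, 20 per sealed 100 mL PVC container. Acetone solutions (0.1-1.0 μg/mL) applied to filter paper, air-dried 5 min, fixed inside lid; acetone-only controls. Held at 28 ± 2 °C, 65 ± 5% RH. Death confirmed by paintbrush probing; counted every 24 h to 72 h. Five replicates per treatment; three runs on different dates.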

In experiment [2] the test system is Tribolium castaneum. Briefly: Insecticidal activity against 3 to 8 days old Tribolium castaneum (red flour beetle) assessed as mortality measured after 24 hr by fumigation assay. The class given is functional. An outline of the steps: as §1
Experiment [3] has as its system Tribolium castaneum. Nature of the experiment: Insecticidal activity against 3 to 8 days old Tribolium castaneum (red flour beetle) assessed as mortality at 1 ug/mL measured after 72 hr by fumigation assay. Format: functional. An outline of the steps: as §1
The subject of experiment [4] is Rhyzopertha dominica. Nature of the experiment: Insecticidal activity against 3 to 8 days old Rhyzopertha dominica assessed as mortality at 1 ug/mL measured after 24 hr by fumigation assay. Format: functional. Summed up:
as §1

Experiment [5] relates to Sitophilus oryzae. Nature of the experiment: Insecticidal activity against 3 to 8 days old Sitophilus oryzae (rice weevil) assessed as mortality at 1 ug/mL measured after 72 hr by fumigation assay. The class given is functional. An outline of the steps:
as §1

Experiment [6] has as its system Rhyzopertha dominica. Nature of the experiment: Insecticidal activity against 3 to 8 days old Rhyzopertha dominica assessed as mortality at 1 ug/mL measured after 72 hr by fumigation assay. The class given is functional. An outline of the steps:
as §1

In experiment [7] the test system is Callosobruchus chinensis. Briefly: Insecticidal activity against 3 to 8 days old Callosobruchus chinensis assessed as mortality measured after 72 hr by fumigation assay. The class given is functional. An outline of the steps:
as §1

Experiment [8] relates to Callosobruchus chinensis. Nature of the experiment: Insecticidal activity against 3 to 8 days old Callosobruchus chinensis assessed as mortality at 1 ug/mL measured after 72 hr by fumigation assay. The class given is functional. Summed up: as §1
Experiment [9] has as its system Tribolium castaneum. Nature of the experiment: Insecticidal activity against 3 to 8 days old Tribolium castaneum (red flour beetle) assessed as mortality at 1 ug/mL measured after 48/ hr by fumigation assay. The class given is functional. An outline of the steps:
as §1

The test system of experiment [10] is Sitophilus oryzae. Briefly: Insecticidal activity against 3 to 8 days old Sitophilus oryzae (rice weevil) assessed as mortality at 1 ug/mL measured after 48 hr by fumigation assay. Format: functional. An outline of the steps:
as §1

Experiment [11] deals with Tribolium castaneum. Briefly: Insecticidal activity against 3 to 8 days old Tribolium castaneum (red flour beetle) assessed as mortality at 1 ug/mL measured after 24 hr by fumigation assay. The class given is functional. An outline of the steps:
as §1

Experiment [12] concerns Callosobruchus chinensis. Nature of the experiment: Insecticidal activity against 3 to 8 days old Callosobruchus chinensis assessed as mortality at 1 ug/mL measured after 48 hr by fumigation assay. Format: functional. Summed up: as §1
In experiment [13] the test system is Rhyzopertha dominica. Briefly: Insecticidal activity against 3 to 8 days old Rhyzopertha dominica assessed as mortality measured after 24 hr by fumigation assay. Format: functional. Summed up: as §1
Experiment [14] relates to Rhyzopertha dominica. Nature of the experiment: Insecticidal activity against 3 to 8 days old Rhyzopertha dominica assessed as mortality at 1 ug/mL measured after 48 hr by fumigation assay. Format: functional. An outline of the steps: as §1
Experiment [15] has as its system Sitophilus oryzae. Nature of the experiment: Insecticidal activity against 3 to 8 days old Sitophilus oryzae (rice weevil) assessed as mortality measured after 72 hr by fumigation assay. The class given is functional. Summed up: as §1
For experiment [16], the system named is Sitophilus oryzae. Nature of the experiment: Insecticidal activity against 3 to 8 days old Sitophilus oryzae (rice weevil) assessed as mortality at 1 ug/mL measured after 24 hr by fumigation assay. The class given is functional. Summed up:
as §1

For experiment [17], the system named is Tribolium castaneum. Briefly: Insecticidal activity against 3 to 8 days old Tribolium castaneum (red flour beetle) assessed as mortality at 0.2 ug/mL measured within 24 hr by fumigation assay. Format: functional, organism-based. Summed up: as §1

Consider `COc1ccc(-c2c(O)c3c(OC)c(CC=C(C)C)c4c(c3oc2=O)C=CC(C)(C)O4)cc1` [SCANDENIN A], for which the mortality at 1 µg/mL worked out at 79% in the experiment with Callosobruchus chinensis [1]; 63.8% in the experiment on Tribolium castaneum [3]; 60.6% in the experiment with Rhyzopertha dominica [4]; 75.6% in the experiment on Sitophilus oryzae [5]; 67.8% with Rhyzopertha dominica [6]; 83% in the experiment with Callosobruchus chinensis [8]. Moreover, the mortality at 1 µg/mL in the experiment with Tribolium castaneum [9] stood at 60.8%; in the experiment with Sitophilus oryzae [10], 72%; in the experiment on Tribolium castaneum [11], 58.2%; in the experiment with Callosobruchus chinensis [12] it was 81.4%; in the experiment on Rhyzopertha dominica [14], 64.2%; with Sitophilus oryzae [16], 69.4%. Moreover, the LC50 amounted to 0.82 mg/L (≈ 1.83 µM) with Tribolium castaneum [2], 0.43 mg/L (≈ 0.959 µM) in the experiment with Callosobruchus chinensis [7], 0.82 mg/L (≈ 1.83 µM) in the experiment with Rhyzopertha dominica [13] and 0.76 mg/L (≈ 1.69 µM) in the experiment with Sitophilus oryzae [15].
For the compound `CC(C)=CCc1c2c(c3occ(-c4ccc(O)cc4)c(=O)c3c1O)C=CC(C)(C)O2` [OSAJIN], the mortality at 1 µg/mL in the experiment with Callosobruchus chinensis [1], in the experiment on Tribolium castaneum [3], in the experiment on Rhyzopertha dominica [4], in the experiment with Sitophilus oryzae [5], in the experiment on Rhyzopertha dominica [6] and in the experiment on Callosobruchus chinensis [8] was 100% each time. For the same compound, the mortality at 1 µg/mL with Tribolium castaneum [11] and in the experiment on Sitophilus oryzae [16] was 100% in each case. Besides, the LC50 in the experiment with Tribolium castaneum [2] amounted to 0.26 mg/L (≈ 0.643 µM); with Callosobruchus chinensis [7], 0.29 mg/L (≈ 0.717 µM); in the experiment on Rhyzopertha dominica [13], 0.32 mg/L (≈ 0.791 µM); in the experiment on Sitophilus oryzae [15], 0.28 mg/L (≈ 0.692 µM). The result with Tribolium castaneum [17] was Active.
Consider `O=c1c(-c2ccc(O)cc2)coc2cc(O)cc(O)c12` [GENISTEIN], for which the mortality at 1 µg/mL in the experiment on Callosobruchus chinensis [1], in the experiment on Tribolium castaneum [3], in the experiment on Rhyzopertha dominica [4], in the experiment with Sitophilus oryzae [5], in the experiment on Rhyzopertha dominica [6] and in the experiment with Callosobruchus chinensis [8] was 100% in each case. The mortality at 1 µg/mL in the experiment on Tribolium castaneum [11] and in the experiment with Sitophilus oryzae [16] was 100% in each case. The LC50 in the experiment on Tribolium castaneum [2] worked out at 0.18 mg/L (≈ 0.666 µM); in the experiment with Callosobruchus chinensis [7], 0.17 mg/L (≈ 0.629 µM); with Rhyzopertha dominica [13], 0.28 mg/L (≈ 1.04 µM); with Sitophilus oryzae [15] it was 0.31 mg/L (≈ 1.15 µM). Also, the outcome in the experiment with Tribolium castaneum [17] was Active.
Take `COc1c(CC=C(C)C)c2c(c3occ(-c4ccc(O)cc4)c(=O)c13)C=CC(C)(C)O2` [SCANDINONE]: the mortality at 1 µg/mL in the experiment on Callosobruchus chinensis [1], in the experiment on Tribolium castaneum [3], in the experiment on Rhyzopertha dominica [4], with Sitophilus oryzae [5], in the experiment with Rhyzopertha dominica [6] and with Callosobruchus chinensis [8] was 100% in each case. Also, the mortality at 1 µg/mL in the experiment on Tribolium castaneum [11] and in the experiment on Sitophilus oryzae [16] was 100% in each case. Moreover, the median lethal concentration (LC50) was determined as 0.2 mg/L (≈ 0.478 µM) in the experiment on Tribolium castaneum [2], 0.31 mg/L (≈ 0.741 µM) with Callosobruchus chinensis [7], 0.33 mg/L (≈ 0.789 µM) in the experiment on Rhyzopertha dominica [13] and 0.24 mg/L (≈ 0.573 µM) with Sitophilus oryzae [15]. Further, the outcome with Tribolium castaneum [17] was Active.
For `CC(C)=CCc1c2c(c(O)c3c(=O)cc(-c4ccc(O)cc4)oc13)C=CC(C)(C)O2` [LAXIFOLIN], the mortality at 1 µg/mL was found to be 88.8% with Callosobruchus chinensis [1]; 100% in the experiment on Tribolium castaneum [3]; 89.3% in the experiment with Rhyzopertha dominica [4]; 100% in the experiment on Sitophilus oryzae [5]; 92% with Rhyzopertha dominica [6]; 96.4% in the experiment with Callosobruchus chinensis [8]. Further, the mortality at 1 µg/mL was determined as 94.6% with Tribolium castaneum [9]; 92.3% in the experiment with Tribolium castaneum [11]; 93.2% with Callosobruchus chinensis [12]; 90.8% in the experiment with Rhyzopertha dominica [14]; 100% with Sitophilus oryzae [16]. The LC50 was determined as 0.34 mg/L (≈ 0.841 µM) in the experiment on Tribolium castaneum [2], 0.39 mg/L (≈ 0.964 µM) with Callosobruchus chinensis [7], 0.34 mg/L (≈ 0.841 µM) in the experiment with Rhyzopertha dominica [13] and 0.2 mg/L (≈ 0.494 µM) in the experiment with Sitophilus oryzae [15].
As to `CC(C)=CCc1c2c(c(O)c3c(=O)c(-c4ccc(O)cc4)coc13)C=CC(C)(C)O2` [WARANGALONE], the mortality at 1 µg/mL with Callosobruchus chinensis [1] came out at 27.9%; in the experiment with Tribolium castaneum [3], 37.2%; with Rhyzopertha dominica [4], 15.8%; in the experiment on Sitophilus oryzae [5], 63.4%; in the experiment on Rhyzopertha dominica [6] it was 21.8%; in the experiment on Callosobruchus chinensis [8] it was 31.4%. Besides, the mortality at 1 µg/mL in the experiment with Tribolium castaneum [9] was found to be 32.8%; with Sitophilus oryzae [10], 60%; with Tribolium castaneum [11] it was 30.7%; in the experiment with Callosobruchus chinensis [12], 29.1%; in the experiment with Rhyzopertha dominica [14], 18.6%; in the experiment with Sitophilus oryzae [16], 50.1%. Also, the LC50 was greater than 1 mg/L with Tribolium castaneum [2], greater than 1 mg/L in the experiment on Callosobruchus chinensis [7], greater than 1 mg/L in the experiment on Rhyzopertha dominica [13] and 0.84 mg/L (≈ 2.08 µM) in the experiment with Sitophilus oryzae [15].
On to `COc1c(CC=C(C)C)c2c(c3oc(=O)c(-c4ccc(O)cc4)c(O)c13)C=CC(C)(C)O2` [SCANDENIN], for which the mortality at 1 µg/mL with Callosobruchus chinensis [1] is 49.5%; with Tribolium castaneum [3], 32.2%; in the experiment on Rhyzopertha dominica [4], 72.3%; in the experiment on Sitophilus oryzae [5] it was 85.4%; in the experiment on Rhyzopertha dominica [6] it was 78.2%; in the experiment on Callosobruchus chinensis [8], 58.2%. In addition, the mortality at 1 µg/mL in the experiment on Tribolium castaneum [9] was 29.6%; with Sitophilus oryzae [10], 83.6%; with Tribolium castaneum [11], 24.7%; in the experiment on Callosobruchus chinensis [12], 56%; in the experiment on Rhyzopertha dominica [14], 75.8%; in the experiment on Sitophilus oryzae [16] it was 82%. Further, the LC50 was greater than 1 mg/L in the experiment with Tribolium castaneum [2], 0.9 mg/L (≈ 2.07 µM) in the experiment with Callosobruchus chinensis [7], 0.74 mg/L (≈ 1.7 µM) in the experiment on Rhyzopertha dominica [13] and 0.45 mg/L (≈ 1.04 µM) in the experiment with Sitophilus oryzae [15].
In the case of `CC(C)=CCc1cc(-c2coc3cc(O)c(CC=C(C)C)c(O)c3c2=O)ccc1O` [LUPALBIGENIN], the mortality at 1 µg/mL with Callosobruchus chinensis [1] came out at 100%; in the experiment with Tribolium castaneum [3], 91%; in the experiment with Rhyzopertha dominica [4], 93.4%; with Sitophilus oryzae [5], 100%; with Rhyzopertha dominica [6] it was 100%; in the experiment with Callosobruchus chinensis [8], 100%. Further, the mortality at 1 µg/mL in the experiment with Tribolium castaneum [9] stood at 88.4%; with Tribolium castaneum [11] it was 85.4%; with Rhyzopertha dominica [14], 94.6%; with Sitophilus oryzae [16] it was 100%. Besides, the LC50 came to 0.38 mg/L (≈ 0.935 µM) in the experiment on Tribolium castaneum [2], 0.23 mg/L (≈ 0.566 µM) in the experiment on Callosobruchus chinensis [7], 0.29 mg/L (≈ 0.713 µM) in the experiment on Rhyzopertha dominica [13] and 0.26 mg/L (≈ 0.64 µM) in the experiment with Sitophilus oryzae [15].
Consider `C[C@@H]1O[C@@H](OC[C@H]2O[C@@H](Oc3cc(O)c4c(=O)c(-c5ccc(O)cc5)coc4c3)[C@H](O)[C@@H](O)[C@@H]2O)[C@H](O)[C@H](O)[C@H]1O` [SPHAEROBIOSIDE], for which the mortality at 1 µg/mL with Callosobruchus chinensis [1], in the experiment on Tribolium castaneum [3], with Rhyzopertha dominica [4], in the experiment with Sitophilus oryzae [5], with Rhyzopertha dominica [6] and with Callosobruchus chinensis [8] was 100% each time. The mortality at 1 µg/mL in the experiment on Tribolium castaneum [11] and in the experiment on Sitophilus oryzae [16] was 100% each time. Besides, the LC50 was 0.2 mg/L (≈ 0.346 µM) in the experiment with Tribolium castaneum [2], 0.21 mg/L (≈ 0.363 µM) in the experiment with Callosobruchus chinensis [7], 0.27 mg/L (≈ 0.467 µM) in the experiment with Rhyzopertha dominica [13] and 0.18 mg/L (≈ 0.311 µM) in the experiment with Sitophilus oryzae [15]. Moreover, the outcome in the experiment with Tribolium castaneum [17] was Active.
